According to ChEMBL document CHEMBL1142952, “Design, synthesis, and activity of 2-imidazol-1-ylpyrimidine derived inducible nitric oxide synthase dimerization inhibitors” (J Med Chem, 2007):
The source made the active and inactive calls. The rule behind the calls is not given here.

What was measured:
[1] = test system: BSC-1; experiment: Selectivity ratio, IC50 for bcNOS/IC50 for iNOS using vaccinia virus-induced system in BSC1 cells; assay type: cell-based; settings: Homo sapiens
Method in brief: (§1)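 For each compound, the IC50 against bcNOS (b/i) or ecNOS (e/i) is divided by the iNOS IC50 from the same BSC-1 vaccinia system.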

[2] = test system: BSC-1; experiment: Selectivity ratio, IC50 for ecNOS/IC50 for iNOS using vaccinia virus-induced system in BSC1 cells; assay type: cell-based; settings: Homo sapiens; method in brief: as §1
[3] = Inhibition of vaccinia virus system-induced human NOS expressed in BSC1 cells; assay type: cell-based; settings: bsc-1
[4] = biological target: Nitric oxide synthase, inducible (Rattus norvegicus) (UniProt Q06518); experiment: Activity against rat cerebellum iNOS upto 1 uM
[5] = biological target: Nitric oxide synthase, inducible (Homo sapiens, UniProt P35228); experiment: Inhibition of cytokine-induced iNOS expressed in human A172 cells assessed as inhibition of NO formation; assay type: cell-based, A 172
Nitric oxide synthase, inducible, sequence (P35228 whole entry): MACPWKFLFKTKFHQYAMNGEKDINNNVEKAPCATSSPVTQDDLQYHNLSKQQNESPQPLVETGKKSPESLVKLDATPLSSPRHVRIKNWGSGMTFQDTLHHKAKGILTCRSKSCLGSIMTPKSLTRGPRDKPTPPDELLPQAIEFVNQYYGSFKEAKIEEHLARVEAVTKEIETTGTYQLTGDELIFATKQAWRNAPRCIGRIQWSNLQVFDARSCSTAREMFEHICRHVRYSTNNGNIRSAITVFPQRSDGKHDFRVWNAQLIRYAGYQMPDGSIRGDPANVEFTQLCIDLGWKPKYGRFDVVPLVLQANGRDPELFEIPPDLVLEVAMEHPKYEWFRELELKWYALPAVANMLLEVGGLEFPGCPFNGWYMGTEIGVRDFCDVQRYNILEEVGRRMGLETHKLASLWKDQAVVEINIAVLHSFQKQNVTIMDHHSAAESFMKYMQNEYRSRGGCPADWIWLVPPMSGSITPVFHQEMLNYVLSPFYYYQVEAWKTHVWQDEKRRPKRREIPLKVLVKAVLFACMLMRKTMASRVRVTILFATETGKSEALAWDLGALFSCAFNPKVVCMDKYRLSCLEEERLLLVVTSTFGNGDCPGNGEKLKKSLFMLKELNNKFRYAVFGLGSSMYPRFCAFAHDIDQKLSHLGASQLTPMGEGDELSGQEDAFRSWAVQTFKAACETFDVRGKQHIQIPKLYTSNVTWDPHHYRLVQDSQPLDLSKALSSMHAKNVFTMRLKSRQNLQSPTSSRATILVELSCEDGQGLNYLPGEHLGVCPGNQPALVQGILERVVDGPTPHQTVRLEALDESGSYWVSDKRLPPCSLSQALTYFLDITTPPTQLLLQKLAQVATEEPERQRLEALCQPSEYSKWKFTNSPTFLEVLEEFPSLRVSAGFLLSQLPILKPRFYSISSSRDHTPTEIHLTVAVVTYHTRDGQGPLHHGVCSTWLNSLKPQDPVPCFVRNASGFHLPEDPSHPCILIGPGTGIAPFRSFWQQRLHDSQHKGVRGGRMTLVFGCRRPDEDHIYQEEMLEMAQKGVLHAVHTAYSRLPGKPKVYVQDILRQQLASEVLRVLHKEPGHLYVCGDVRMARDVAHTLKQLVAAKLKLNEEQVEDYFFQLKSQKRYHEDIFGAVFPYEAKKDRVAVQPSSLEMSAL

Nitric oxide synthase, inducible (Rattus norvegicus), sequence (Q06518 whole entry): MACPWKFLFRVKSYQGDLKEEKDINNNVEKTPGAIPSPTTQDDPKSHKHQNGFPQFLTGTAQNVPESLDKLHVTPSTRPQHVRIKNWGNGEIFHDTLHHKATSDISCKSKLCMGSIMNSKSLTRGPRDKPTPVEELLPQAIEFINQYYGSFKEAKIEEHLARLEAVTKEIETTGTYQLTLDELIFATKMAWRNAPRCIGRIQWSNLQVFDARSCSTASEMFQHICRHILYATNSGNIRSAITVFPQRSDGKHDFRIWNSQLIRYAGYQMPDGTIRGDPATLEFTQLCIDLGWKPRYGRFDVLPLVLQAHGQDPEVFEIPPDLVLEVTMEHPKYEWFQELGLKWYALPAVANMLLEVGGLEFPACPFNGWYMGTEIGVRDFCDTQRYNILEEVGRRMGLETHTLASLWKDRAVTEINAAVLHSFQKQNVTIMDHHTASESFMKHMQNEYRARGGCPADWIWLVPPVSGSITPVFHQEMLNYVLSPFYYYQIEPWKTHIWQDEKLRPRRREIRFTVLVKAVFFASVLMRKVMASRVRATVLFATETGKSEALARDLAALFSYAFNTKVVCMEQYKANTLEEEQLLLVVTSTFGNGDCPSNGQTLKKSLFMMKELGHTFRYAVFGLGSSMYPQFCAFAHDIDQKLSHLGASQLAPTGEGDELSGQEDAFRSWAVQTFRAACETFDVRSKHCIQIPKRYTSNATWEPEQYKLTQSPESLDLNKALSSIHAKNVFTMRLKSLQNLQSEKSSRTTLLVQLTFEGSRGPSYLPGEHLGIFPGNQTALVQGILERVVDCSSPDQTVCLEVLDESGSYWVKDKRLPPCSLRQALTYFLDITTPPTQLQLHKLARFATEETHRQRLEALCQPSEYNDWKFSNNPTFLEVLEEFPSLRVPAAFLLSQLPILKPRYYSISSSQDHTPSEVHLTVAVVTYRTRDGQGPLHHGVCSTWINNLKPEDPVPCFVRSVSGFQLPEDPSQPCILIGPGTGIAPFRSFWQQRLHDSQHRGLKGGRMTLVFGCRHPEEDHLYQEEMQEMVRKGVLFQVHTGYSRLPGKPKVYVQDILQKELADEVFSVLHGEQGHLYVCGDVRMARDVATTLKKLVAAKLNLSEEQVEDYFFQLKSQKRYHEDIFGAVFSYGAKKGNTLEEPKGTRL

| Structure (SMILES) | Ratio IC50 [1] | Ratio IC50 [2] | IC50 [3] [µM] | Activity [4] | IC50 [5] [µM] |
| --- | --- | --- | --- | --- | --- |
| O=C(CC1CN(C(=O)Nc2ccccc2)CCN1c1ccnc(-n2ccnc2)n1)NCc1ccc2c(c1)OCO2 (stereo not given) | 3 | 350 | 0.025 | inactive | 0.00087 |
| COc1cccc(CNC(=O)CC2CCCCN2c2ccnc(-n3ccnc3)n2)c1 (stereo not given) | 4 | > 430 | 0.23 | inactive | 0.0037 |
| O=C(CC1CCCCN1c1ccnc(-n2ccnc2)n1)Nc1ccc2c(c1)OCO2 (stereo not given) |  |  |  | inactive | > 0.1 |
| Cc1cc(N2CCN(Cc3ccccc3)C(CC(=O)NCc3ccc4c(c3)OCO4)C2)nc(-n2ccnc2)n1 (stereo not given) | 130 | 350 | 0.16 | inactive | 0.025 |
| N#Cc1ccc(CNC(=O)CC2CCCCN2c2ccnc(-n3ccnc3)n2)cc1 (stereo not given) |  |  | > 1 | inactive |  |
| Nc1ccc(CNC(=O)CC2CCCCN2c2ccnc(-n3ccnc3)n2)cc1 (stereo not given) |  |  | 0.85 | inactive |  |
| CC(=O)N1CCN(c2ccnc(-n3ccnc3)n2)C(CC(=O)NCc2ccc3c(c2)OCO3)C1 (stereo not given) | 3 | > 10 | 0.32 | inactive | 0.001 |
| O=C(CC1CCCCN1c1cc(Cl)nc(-n2ccnc2)n1)NCc1ccc2c(c1)OCO2 (stereo not given) | 5 | 1100 | 0.009 | inactive | 0.00049 |
| O=C(CC1CCCCN1c1cc(-n2ccnc2)ncn1)NCc1ccc2c(c1)OCO2 (stereo not given) | 19 | > 1000 | 0.1 | inactive | 0.01 |
| O=C(CC1CN(c2cccc(F)n2)CCN1c1ccnc(-n2ccnc2)n1)NCc1ccc2c(c1)OCO2 (stereo not given) | 6 | 850 | 0.01 | inactive | 0.00028 |
| Cc1cc(N2CCN(C(=O)C(C)C)[C@@H](CC(=O)NCc3ccc4c(c3)OCO4)C2)nc(-n2ccnc2)n1 |  |  | > 1 | inactive | 0.3 |
| COc1ccc(CCNC(=O)CC2CCCCN2c2ccnc(-n3ccnc3)n2)cc1 (stereo not given) | 8 | > 1000 | 0.042 | inactive | 0.0035 |
| COc1ccc(NC(=O)CC2CCCCN2c2ccnc(-n3ccnc3)n2)cc1OC (stereo not given) |  |  | 1.8 | inactive |  |
| O=C(CC1CCCCN1c1ccnc(-n2ccnc2)n1)NCc1ccc(F)cc1 (stereo not given) | 5 | 490 | 0.21 | inactive | 0.003 |
| O=C(CC1CCCCN1c1ccnc(-n2ccnc2)n1)NCc1ccco1 (stereo not given) | 13 | 140 | 0.26 | inactive | 0.063 |
| O=C(CC1CCCCCN1c1ccnc(-n2ccnc2)n1)NCc1ccc2c(c1)OCO2 (stereo not given) |  |  |  | inactive | 0.002 |
| O=C(CC1CCCCN1c1ccnc(-n2ccnc2)n1)NCc1ccc([N+](=O)[O-])cc1 (stereo not given) | > 10 | 74 | 0.94 | inactive | 0.168 |
| O=C(CC1CCCCN1c1nccc(-n2ccnc2)n1)NCc1ccc2c(c1)OCO2 (stereo not given) | 6 | > 500 | 0.22 | inactive | 0.052 |
| O=C(CC1COCCN1c1ccnc(-n2ccnc2)n1)NCc1ccc2c(c1)OCO2 (stereo not given) |  |  |  | inactive | 0.0005 |
| O=C(CC1CN(C(=O)c2ccco2)CCN1c1ccnc(-n2ccnc2)n1)NCc1ccc2c(c1)OCO2 (stereo not given) | 6 | 1000 | 0.048 | inactive | 0.00067 |
| O=C(CC1CN(Cc2ccco2)CCN1c1ccnc(-n2ccnc2)n1)NCc1ccc2c(c1)OCO2 (stereo not given) | 2 | 1100 | 0.013 | inactive | 0.00058 |
| O=C(CC1CCCCN1c1ccnc(-n2ccnc2)n1)NCc1ccccc1 (stereo not given) |  |  | 0.44 | inactive |  |
| O=C(CC1CCCCN1c1ccnc(-n2ccnc2)n1)NCc1ccc(OC(F)(F)F)cc1 (stereo not given) | 5 | 220 | 0.14 | inactive | 0.019 |
| O=C(CC1CN(C(=O)NCc2ccccc2)CCN1c1ccnc(-n2ccnc2)n1)NCc1ccc2c(c1)OCO2 (stereo not given) | 4 | 490 | 0.072 | inactive | 0.00096 |
| COC(=O)N1CCN(c2cc(C)nc(-n3ccnc3)n2)CC1CC(=O)NCc1ccc2c(c1)OCO2 (stereo not given) | 50 | > 200 | 0.42 | inactive | 0.0054 |
| CS(=O)(=O)c1ccc(CNC(=O)CC2CCCCN2c2ccnc(-n3ccnc3)n2)cc1 (stereo not given) |  |  | 0.94 | inactive |  |
| CC(C)CCN1CCN(c2ccnc(-n3ccnc3)n2)C(CC(=O)NCc2ccc3c(c2)OCO3)C1 (stereo not given) | 6 | 1000 | 0.01 | inactive | 0.001 |
| O=C(CC1CN(C(=O)c2ccccc2)CCN1c1ccnc(-n2ccnc2)n1)NCc1ccc2c(c1)OCO2 (stereo not given) | 4 | 220 | 0.085 | inactive | 0.0005 |

| Structure (SMILES) | Ratio IC50 [1] | Ratio IC50 [2] | IC50 [3] [µM] | Activity [4] | IC50 [5] [µM] |
| --- | --- | --- | --- | --- | --- |
| CN1CCN(c2ccnc(-n3ccnc3)n2)C(CC(=O)NCc2ccc3c(c2)OCO3)C1 (stereo not given) | 2 | 1300 | 0.011 | inactive | 0.00048 |
| NS(=O)(=O)c1ccc(CNC(=O)CC2CCCCN2c2ccnc(-n3ccnc3)n2)cc1 (stereo not given) |  |  | > 0.33 | inactive |  |
| O=C(CC1CCCCN1c1ccnc(-n2ccnc2)n1)NCc1ccc(C(F)(F)F)cc1 (stereo not given) | 3 | 70 | 0.26 | inactive | 0.15 |
| O=C(CC1CCCCN1c1ccnc(-n2ccnc2)n1)NC(c1ccccc1)c1ccccc1 (stereo not given) |  |  |  | inactive |  |
| COc1ccc(CNC(=O)CC2CCCCN2c2ccnc(-n3ccnc3)n2)cc1 (stereo not given) |  |  | 0.023 | inactive |  |
| O=C(CC1CCCCN1c1cc(-n2ccnc2)nc(-n2ccnc2)n1)NCc1ccc2c(c1)OCO2 (stereo not given) | 13 | 130 | 0.515 | inactive | 0.035 |
| COc1cc(CNC(=O)CC2CCCCN2c2ccnc(-n3ccnc3)n2)cc(OC)c1OC (stereo not given) |  |  |  | inactive | > 0.1 |
| CCOC(=O)CN1CCN(c2ccnc(-n3ccnc3)n2)C(CC(=O)NCc2ccc3c(c2)OCO3)C1 (stereo not given) | 5 | 1700 | 0.0049 | inactive | 0.00093 |
| CNC(=O)CC1CCCCN1c1ccnc(-n2ccnc2)n1 (stereo not given) |  |  |  | inactive | > 0.1 |
| O=C(CC1CCCCN1c1cc(C(F)(F)F)nc(-n2ccnc2)n1)NCc1ccc2c(c1)OCO2 (stereo not given) | > 31 | > 310 | 0.32 | inactive | 0.18 |
| CN(Cc1ccccc1)C(=O)CC1CCCCN1c1ccnc(-n2ccnc2)n1 (stereo not given) |  |  |  | inactive |  |
| O=C(CC1CN(C(=O)Oc2ccccc2)CCN1c1ccnc(-n2ccnc2)n1)NCc1ccc2c(c1)OCO2 (stereo not given) | 5 | 700 | 0.016 | inactive | 0.0014 |
| O=C(CC1CN(Cc2ccccc2)CCN1c1ccnc(-n2ccnc2)n1)NCc1ccc2c(c1)OCO2 (stereo not given) | 7 | 770 | 0.013 | inactive | 0.001 |
| Cc1cc(N2CCCCC2CC(=O)NCc2ccc3c(c2)OCO3)nc(-n2ccnc2)n1 (stereo not given) | 5 | 1200 | 0.016 | inactive | 0.0041 |
| CN(C)c1ccc(CNC(=O)CC2CCCCN2c2ccnc(-n3ccnc3)n2)cc1 (stereo not given) | 29 | 86 | 0.245 | inactive | 0.066 |
| O=C(CC1CCCCN1c1ccnc(-n2ccnc2)n1)NCc1ccc(Cl)cc1 (stereo not given) |  |  | 0.16 | inactive |  |
| Cc1cc(N2CCC[C@H]2C(=O)NCCc2ccc3c(c2)OCO3)nc(-n2ccnc2)n1 |  |  |  | inactive | 6.4 |
| COC(=O)N1CCN(c2ccnc(-n3ccnc3)n2)[C@H](CC(=O)NCc2ccc3c(c2)OCO3)C1 |  |  | > 1 | inactive | 0.034 |
| O=C(CC1CCCCN1c1cccc(-n2ccnc2)c1)NCc1ccc2c(c1)OCO2 (stereo not given) |  |  |  | inactive | 0.077 |
| Cc1ccc(CNC(=O)CC2CCCCN2c2ccnc(-n3ccnc3)n2)cc1 (stereo not given) |  |  | 0.274 | inactive |  |
| CN(C)c1cccc2c(S(=O)(=O)N3CCN(c4ccnc(-n5ccnc5)n4)C(CC(=O)NCc4ccc5c(c4)OCO5)C3)cccc12 (stereo not given) |  |  |  | inactive | 0.0011 |
| CS(=O)(=O)Nc1ccc(CNC(=O)CC2CCCCN2c2ccnc(-n3ccnc3)n2)cc1 (stereo not given) |  |  | > 1 | inactive |  |
| Cc1cc(N2CCNC(CC(=O)NCc3ccc4c(c3)OCO4)C2)nc(-n2ccnc2)n1 (stereo not given) |  |  | > 1 | inactive | 0.1 |
| O=C(CC1CCCCN1c1ccnc(-n2ccnc2)n1)NCc1ccccn1 (stereo not given) |  |  |  | inactive |  |
| COc1ccccc1CNC(=O)CC1CCCCN1c1ccnc(-n2ccnc2)n1 (stereo not given) |  |  | 0.5 | inactive |  |
| COc1ccc(CNC(=O)CC2CCCCN2c2ccnc(-n3ccnc3)n2)cc1OC (stereo not given) |  |  | 0.11 | inactive |  |
| Cc1cc(N2CCN(S(C)(=O)=O)C(CC(=O)NCc3ccc4c(c3)OCO4)C2)nc(-n2ccnc2)n1 (stereo not given) |  |  | > 1 | inactive | 0.012 |
